Results reported in ChEMBL document CHEMBL3102749, “Antiprotozoal activity of dicationic 3,5-diphenylisoxazoles, their prodrugs and aza-analogues” (Bioorg Med Chem, 2014).
Calls of active or inactive are those of the source. The calls are words filed in the database; no cut-off is given here.

Legend:
[1] = system: Trypanosoma brucei rhodesiense; test: Trypanocidal activity against bloodstream form of Trypanosoma brucei rhodesiense STIB900 infected in NMRI mouse assessed as mean survival days at 5 mg/kg, ip qd administered for 4 days; type: functional; details: route intraperitoneal
Summary of the method: (§1)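 Mice infected with T. b. rhodesiense STIB900 (acute model) dosed once daily for 4 consecutive days, ip (diamidines) or oral (prodrugs). Cure means survival to 60 days post infection without parasitemia relapse. Mean survival days post infection are averaged over all mice, with cured mice counted as >60 days.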

[2] = system: Trypanosoma brucei rhodesiense; test: Trypanocidal activity against bloodstream form of Trypanosoma brucei rhodesiense STIB900 infected in NMRI mouse assessed as decrease in parasitemia at 5 mg/kg, ip qd administered for 4 days measured once per week until 60 days by microscopic analysis; type: functional, organism-based; design: dose 5 mg/kg
Summary of the method: (§2)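 Mice infected with T. b. rhodesiense STIB900 received one dose daily for 4 consecutive days, 4 mice per group. Diamidines were given intraperitoneally and prodrugs orally. The primary endpoint was cures per group: a mouse counted as cured if it survived 60 days post-infection without parasitemia relapse.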

[3] = system: Trypanosoma brucei rhodesiense; test: Trypanocidal activity against bloodstream form of Trypanosoma brucei rhodesiense STIB900 infected in NMRI mouse assessed as mean survival days at 25 mg/kg, po qd administered for 4 days; type: functional; summary of the method: as §1
[4] = system: Trypanosoma brucei rhodesiense; test: Trypanocidal activity against bloodstream form of Trypanosoma brucei rhodesiense STIB900 infected in NMRI mouse assessed as decrease in parasitemia at 25 mg/kg, po qd administered for 4 days measured once per week until 60 days by microscopic analysis; type: functional, organism-based; design: dose 25 mg/kg; summary of the method: as §2
[5] = Selectivity index, ratio of IC50 for rat L6 cells to IC50 for chloroquine/pyrimethamine-resistant Plasmodium falciparum K1 infected in human red blood cells; type: toxicity, cell-based; details: read-out: Ratio IC50
Summary of the method: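 Ratio of IC50 in L6 rat myoblast cytotoxicity assay to IC50 against P. falciparum K1; each IC50 is the mean of two independent assays.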

[6] = Selectivity index, ratio of IC50 for rat L6 cells to IC50 for Trypanosoma brucei rhodesiense STIB900; type: toxicity, cell-based; details: read-out: Ratio IC50
Summary of the method: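 Ratio of IC50 in L6 rat myoblast cytotoxicity assay to IC50 against T. b. rhodesiense STIB900; each IC50 is the mean of two independent assays.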

L6 = test: Cytotoxicity against rat L6 cells assessed as cell viability after 70 hrs by Alamar blue assay; type: cell-based; details: L6, 70 h
Plasmodium falciparum = test: Antiplasmodial activity against chloroquine/pyrimethamine-resistant Plasmodium falciparum K1 infected in human red blood cells assessed as [3H]-hypoxanthine incorporation incubated for 48 hrs prior to [3H]-hypoxanthine addition measured after 24 hrs by liquid scintillation counting analysis; type: functional, organism-based
[7] = system: Trypanosoma brucei rhodesiense; test: Antitrypanosomal activity against Trypanosoma brucei rhodesiense STIB900 assessed as growth inhibition after 70 hrs by Alamar blue assay; type: functional, organism-based; details: STIB900, 70 h

Compound | MSD [1] [days] | MSD [3] [days] | Activity [4] | selectivity ratio [5] | selectivity ratio [6] | IC50 (L6) [nM] | IC50 (Plasmodium falciparum) [nM] | IC50 [7] [nM] | also measured
COc1cc(C(=N)N)ccc1-c1cc(-c2ccc(C(=N)N)cc2)on1.Cl.Cl | >60 |  |  |  |  |  |  |  | Activity [2]: Active
Cl.Cl.Cl.N/C(=N\O)c1ccc(-c2cc(-c3ccc(/C(N)=N/O)cc3Cl)on2)cc1 |  | >36.5 | inactive |  |  |  |  |  | 
Cl.Cl.Cl.N/C(=N\O)c1cccc(-c2cc(-c3ccc(/C(N)=N/O)cc3Cl)on2)c1 |  | 8.5 | inactive |  |  |  |  |  | 
CO/N=C(\N)c1ccc(-c2cc(-c3cc(/C(N)=N/OC)ccc3OC)no2)cc1.Cl.Cl |  | >37.25 |  |  |  |  |  |  | 
Cl.Cl.N=C(N)c1ccc(-c2cc(-c3ccc(C(=N)N)cc3)on2)cc1 | >60 |  |  |  |  |  |  |  | 
Cl.Cl.N=C(N)c1ccc(-c2cc(-c3cccc(C(=N)N)c3)no2)nc1 | >38.75 |  |  | 27800 | 15900 | 115000 | 4.1 | 7.2 | Activity [2]: inactive
N=C(N)c1cncc(-c2cc(-c3cccc(C(=N)N)c3)on2)c1 |  |  |  | > 10000 | > 309 | > 180000 | 18 | 583 | 
CO/N=C(\N)c1cccc(-c2cc(-c3ccc(/C(N)=N/OC)cc3OC)on2)c1.Cl.Cl |  | 7.25 | inactive |  |  |  |  |  | 
N=C(N)c1ccc(-c2cc(-c3ccc(C(=N)N)cn3)on2)nc1 |  |  |  | > 1350 | > 302 | > 180000 | 134 | 596 | 
Cl.Cl.N=C(N)c1ccc(-c2cc(-c3ccc(C(=N)N)cc3[N+](=O)[O-])on2)cc1 | >53.75 |  |  |  |  |  |  |  | 
Cl.Cl.N/C(=N\O)c1ccc(-c2cc(-c3cccc(/C(N)=N/O)c3)no2)cc1 |  | 20 | inactive |  |  |  |  |  | 
N=C(N)c1cccc(-c2cc(-c3cc(C(=N)N)ccn3)on2)c1 |  |  |  | > 7230 | > 986 | > 180000 | 24.9 | 183 | 
Cl.Cl.Cl.N=C(N)c1cccc(-c2cc(-c3ccc(C(=N)N)cc3Cl)no2)c1 | 24 |  |  |  |  |  |  |  | Activity [2]: inactive
COc1cc(C(=N)N)ccc1-c1cc(-c2ccc(C(=N)N)cc2OC)on1.Cl.Cl | >60 |  |  |  |  |  |  |  | Activity [2]: Active
Cl.Cl.N=C(N)c1cccc(-c2cc(-c3ccc(C(=N)N)nc3)on2)c1 | >41.75 |  |  | 1290 | 379 | 1400 | 1.1 | 3.7 | Activity [2]: inactive
COc1c(/C(N)=N/O)cccc1-c1cc(-c2cccc(/C(N)=N/O)c2OC)on1.Cl.Cl |  | 6 | inactive |  |  |  |  |  | 
N=C(N)c1ccnc(-c2cc(-c3cc(C(=N)N)ccn3)on2)c1 |  |  |  | > 550 | > 32 | > 180000 | 327 | 5710 | 
COc1cc(C(=N)N)ccc1-c1cc(-c2cc(C(=N)N)ccc2OC)on1.Cl.Cl | >60 |  |  |  |  |  |  |  | Activity [2]: Active
Cl.Cl.Cl.N=C(N)c1cccc(-c2cc(-c3cc(C(=N)N)ccc3Cl)no2)c1 | 22.25 |  |  |  |  |  |  |  | Activity [2]: inactive
Cl.Cl.N=C(N)c1cccc(-c2cc(-c3cncc(C(=N)N)c3)on2)c1 | 21.75 |  |  | > 9170 | > 964 | > 180000 | 21.7 | 207 | Activity [2]: inactive
COc1c(/C(N)=N/O)cccc1-c1cc(-c2ccc(/C(N)=N/O)cc2)no1.Cl.Cl |  | 25.75 | inactive |  |  |  |  |  | 
Cl.Cl.N=C(N)c1ccc(-c2cc(-c3ccc(C(=N)N)nc3)on2)cc1 | >57.25 |  |  | 1050 | 643 | 1760 | 1.7 | 2.7 | 
COc1ccc(C(=N)N)cc1-c1cc(-c2ccc(C(=N)N)cc2[N+](=O)[O-])no1.Cl.Cl | >60 |  |  |  |  |  |  |  | Activity [2]: Active
Cl.Cl.N=C(N)c1ccc(-c2cc(-c3cc(C(=N)N)ccn3)on2)cc1 | 28.5 |  |  | 2570 | 2320 | 149000 | 58 | 64.3 | Activity [2]: inactive
COc1cc(/C(N)=N/O)ccc1-c1cc(-c2cccc(/C(N)=N/O)c2)no1.Cl.Cl |  | 8 | inactive |  |  |  |  |  | 
CO/N=C(\N)c1ccc(-c2cc(-c3ccc(/C(N)=N/OC)cc3OC)no2)cc1.Cl.Cl |  | 27 | inactive |  |  |  |  |  | 

Compound | MSD [1] [days] | MSD [3] [days] | Activity [4] | selectivity ratio [5] | selectivity ratio [6] | IC50 (L6) [nM] | IC50 (Plasmodium falciparum) [nM] | IC50 [7] [nM] | also measured
COc1cc(/C(N)=N/O)ccc1-c1cc(-c2ccc(/C(N)=N/O)cc2)no1.Cl.Cl |  | 26.25 | inactive |  |  |  |  |  | 
Nc1nc(N)nc(Nc2ccc([As]3SCC(CO)S3)cc2)n1 (centres undefined) |  |  |  |  |  |  |  |  | Activity [2]: Active
Cl.Cl.N/C(=N\O)c1ccc(-c2cc(-c3cc(/C(N)=N/O)ccc3[N+](=O)[O-])no2)cc1 |  | 7.25 | inactive |  |  |  |  |  | 
CO/N=C(\N)c1ccc(-c2cc(-c3ccc(/C(N)=N/OC)cc3Cl)on2)cc1.Cl.Cl.Cl |  | 39 | inactive |  |  |  |  |  | 
C[C@@H]1CC[C@H]2[C@@H](C)C(=O)O[C@@H]3O[C@@]4(C)CC[C@@H]1[C@]32OO4 [ARTEMISININ] |  |  |  |  |  | > 180000 | 4 |  | 
Cl.Cl.N=C(N)c1cccc(-c2cc(-c3ccc(C(=N)N)nc3)no2)c1 | >60 |  |  | 3800 | 1120 | 2080 | 0.5 | 1.8 | Activity [2]: Active
CO/N=C(\N)c1ccc(-c2cc(-c3cc(/C(N)=N/OC)ccc3[N+](=O)[O-])no2)cc1.Cl.Cl |  | 13.5 | inactive |  |  |  |  |  | 
CO/N=C(\N)c1ccc(-c2cc(-c3ccc(/C(N)=N/OC)cc3OC)on2)cc1.Cl.Cl |  | 15.75 | inactive |  |  |  |  |  | 
Cl.Cl.N/C(=N\O)c1cccc(-c2cc(-c3cccc(/C(N)=N/O)c3)on2)c1 |  | 7.5 | inactive |  |  |  |  |  | 
Cl.Cl.Cl.N=C(N)c1ccc(-c2cc(-c3ccc(C(=N)N)cc3Cl)no2)cc1 | 28 |  |  |  |  |  |  |  | Activity [2]: inactive
CO/N=C(\N)c1ccc(-c2cc(-c3cccc(/C(N)=N/OC)c3)no2)cc1.Cl.Cl |  | 8 | inactive |  |  |  |  |  | 
Cl.Cl.N=C(N)c1ccc(-c2cc(-c3cncc(C(=N)N)c3)on2)cc1 | >54.5 |  |  | 231 | 302 | 4370 | 18.9 | 14.4 | 
Cl.Cl.N=C(N)c1ccc(-c2cc(-c3ccc(C(=N)N)cc3[N+](=O)[O-])no2)cc1 | >51.25 |  |  |  |  |  |  |  | 
CO/N=C(\N)c1cccc(-c2cc(-c3ccc(/C(N)=N/OC)cc3Cl)on2)c1.Cl.Cl.Cl |  | 14 | inactive |  |  |  |  |  | 
N=C(N)c1ccc(-c2cc(-c3cc(C(=N)N)ccn3)on2)nc1 |  |  |  | > 1260 | > 53 | > 180000 | 142 | 3380 | 
CO/N=C(\N)c1ccc(-c2cc(-c3ccc(/C(N)=N/OC)cc3)on2)cc1.Cl.Cl |  | >42.25 |  |  |  |  |  |  | 
Cl.Cl.N=C(N)c1ccc(-c2cc(-c3ccc(C(=N)N)cn3)no2)cc1 | >52.75 |  |  | 2770 | 915 | 46200 | 16.7 | 50.5 | 
Cl.Cl.Cl.N=C(N)c1cccc(-c2cc(-c3cc(C(=N)N)ccc3Cl)on2)c1 | 25 |  |  |  |  |  |  |  | Activity [2]: inactive
Cl.Cl.N=C(N)c1ccc(-c2cc(-c3ccc(C(=N)N)cn3)on2)cc1 | >44 |  |  | 3750 | 2970 | 35900 | 9.6 | 12.1 | 
N=C(N)c1cncc(-c2cc(-c3cncc(C(=N)N)c3)on2)c1 |  |  |  | > 1250 | > 29 | > 180000 | 144 | 6120 | 
N=C(N)c1ccc(-c2cc(-c3cc(C(=N)N)ccn3)no2)nc1 |  |  |  | > 2430 | > 180 | > 180000 | 7.4 | 1670 | 
Cl.Cl.Cl.N=C(N)c1ccc(-c2cc(-c3ccc(C(=N)N)cc3Cl)on2)cc1 | >31 |  |  |  |  |  |  |  | Activity [2]: inactive
COc1cc(/C(N)=N/O)ccc1-c1cc(-c2ccc(/C(N)=N/O)cc2)on1.Cl.Cl |  | >42 |  |  |  |  |  |  | 
N=C(N)c1cccc(-c2cc(-c3cc(C(=N)N)ccn3)no2)c1 |  |  |  | 8700 | 265 | 130000 | 15 | 492 | 
CO/N=C(\N)c1cccc(-c2cc(-c3ccc(/C(N)=N/OC)cc3OC)no2)c1.Cl.Cl |  | >50 |  |  |  |  |  |  | 
